Published values pooled from the literature.
Protocols differ between the studies behind these lines. Converted amounts (≈) assume the structure as drawn.
Organism: Enterococcus faecalis
Observed: microbial growth

CCCCCCCCCCCCCCCC(=O)C(F)(F)P(=O)(O)O
MIC (ATCC33186): 100 µg/mL (≈ 270 µM)

CCCCCCCCCCCCCCCC(=O)NS(=O)(=O)OC1CCNCC1
MIC (broth dilution; ATCC33186): 12.5 µg/mL (≈ 29.9 µM)

Cc1cc(Cl)ccc1-c1ccc(/C=C2\SC(=S)N(CC(=O)O)C2=O)o1
MIC (broth dilution; VRE; drug-resistant strain): 1 to 8 µg/mL (≈ 2.54 to 20.3 µM)

CCCCCCCCCCCC(=O)C(F)(F)P(=O)(O)O
MIC (ATCC33186): 100 µg/mL (≈ 318 µM)

COc1ccc2cc1Oc1cc(ccc1OC)CCC(N[C@@H]1CCCc3ccccc31)CCCC2 (stereo partly shown)
MIC (broth dilution; ATCC33186): > 100 µg/mL

C=C(NC(=O)C(=C)NC(=O)c1csc(C2=N[C@@H]3c4csc(n4)[C@H]4NC(=O)c5csc(n5)[C@H]([C@](C)(O)[C@@H](C)O)NC(=O)[C@H]5CSC(=N5)/C(=C/C)NC(=O)[C@H]([C@@H](C)O)NC(=O)c5csc(n5)[C@]3(CC2)NC(=O)[C@H](C)NC(=O)C(=C)NC(=O)[C@H](C)NC(=O)[C@H]([C@@H](C)CC)N[C@@H]2C=Cc3c([C@H](C)O)cc(nc3[C@H]2O)C(=O)O[C@@H]4C)n1)C(N)=O
MIC: 0.12 µg/mL (≈ 0.0721 µM)

CCCCCCCCCCCCCCCC(=O)NS(=O)(=O)OC
MIC (broth dilution; ATCC33186): 50 µg/mL (≈ 143 µM)

CCCCCCCCCCCC(=O)CP(=O)(O)O
MIC (ATCC33186): 25 µg/mL (≈ 89.8 µM)

CN[C@@H]1[C@H](O)[C@H](NC)[C@H]2O[C@@]3(O)C(=O)C[C@@H](C)O[C@H]3O[C@@H]2[C@H]1O
MIC (broth dilution; ATCC33186): 50 µg/mL (≈ 150 µM)

CCCCCCCCCCCCCCCC(=O)NS(=O)(=O)Oc1cccc(Cl)c1
MIC (broth dilution; ATCC33186): 1.6 µg/mL (≈ 3.59 µM)
